Test results taken from ChEMBL document CHEMBL1151428, “Capability of 11 antipneumococcal antibiotics to select for resistance by multistep and single-step methodologies” (2007).
Converted amounts (≈) assume the structure as drawn.

Assays:
Type in all cases: functional
[1] = system: Streptococcus pneumoniae; test: Antimicrobial activity against drug-resistant Streptococcus pneumoniae isolate 3243 by NCCLS M7-A7 method
[2] = system: Streptococcus pneumoniae; test: Antimicrobial activity against drug-resistant Streptococcus pneumoniae isolate 3676 after 50 passages with moxifloxacin measured after 10 antibiotic-free subculture by multi-step resistance selection technique
[3] = system: Streptococcus pneumoniae; test: Antimicrobial activity against drug-resistant Streptococcus pneumoniae isolate 1077 after 49 passages with clindamycin measured after 10 antibiotic-free subculture by multi-step resistance selection technique
[4] = system: Streptococcus pneumoniae; test: Antimicrobial activity against drug-resistant Streptococcus pneumoniae isolate 3243 after 33 passages with azithromycin measured after 10 antibiotic-free subculture by multi-step resistance selection technique
In short: (§1)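 Mutants selected by daily broth passage in subinhibitory drug in cation-adjusted Mueller-Hinton broth with 5% lysed horse blood. Stability was tested by 10 daily passages on blood agar without antibiotic, then macrodilution MIC.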

[5] = system: Streptococcus pneumoniae; test: Antimicrobial activity against drug-resistant Streptococcus pneumoniae isolate 1635 after 14 passages with clindamycin measured after 10 antibiotic-free subculture by multi-step resistance selection technique
[6] = system: Streptococcus pneumoniae; test: Antimicrobial activity against drug-resistant Streptococcus pneumoniae isolate 2527 by NCCLS M7-A7 method
[7] = system: Streptococcus pneumoniae; test: Antimicrobial activity against drug-resistant Streptococcus pneumoniae isolate 1635 after 14 passages with azithromycin measured after 10 antibiotic-free subculture by multi-step resistance selection technique; in short: as §1
[8] = system: Streptococcus pneumoniae; test: Antimicrobial activity against drug-resistant Streptococcus pneumoniae isolate 3413 after 50 passages by multi-step resistance selection technique
In short: (§2)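 Daily serial passage in subinhibitory drug levels in 1 ml cation-adjusted Mueller-Hinton broth with 5% lysed horse blood; fresh broth for tigecycline. Each day, 10 μl were taken from the tube one to two dilutions below the MIC whose turbidity matched the growth control, and used to set the next MIC. MIC by macrodilution.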

[9] = system: Streptococcus pneumoniae; test: Antimicrobial activity against drug-resistant Streptococcus pneumoniae isolate 1077 after 29 passages with azithromycin measured after 10 antibiotic-free subculture by multi-step resistance selection technique; in short: as §1
[10] = system: Streptococcus pneumoniae; test: Antimicrobial activity against drug-resistant Streptococcus pneumoniae isolate 1635 after 49 passages with clarithromycin measured after 10 antibiotic-free subculture by multi-step resistance selection technique
[11] = system: Streptococcus pneumoniae; test: Antimicrobial activity against drug-resistant Streptococcus pneumoniae isolate 1635 by NCCLS M7-A7 method
[12] = system: Streptococcus pneumoniae; test: Antimicrobial activity against drug-resistant Streptococcus pneumoniae isolate 3676 after 50 passages by multi-step resistance selection technique
In short: (§3)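 Daily serial passage in broth at subinhibitory drug levels: 1 ml cation-adjusted Mueller-Hinton broth with 5% lysed horse blood; fresh broth for tigecycline. Each day 10 μl inoculum taken from the tube one to two dilutions below MIC matching growth-control turbidity, used to set next MIC. Continued until ≥8-fold MIC rise, minimum 14, maximum 50 passages; MIC read by macrodilution.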

[13] = system: Streptococcus pneumoniae; test: Antimicrobial activity against drug-resistant Streptococcus pneumoniae isolate 37 by NCCLS M7-A7 method
[14] = system: Streptococcus pneumoniae; test: Antimicrobial activity against drug-resistant Streptococcus pneumoniae isolate 3676 after 44 passages with clarithromycin measured after 10 antibiotic-free subculture by multi-step resistance selection technique
[15] = system: Streptococcus pneumoniae; test: Antimicrobial activity against drug-resistant Streptococcus pneumoniae isolate 3665 by NCCLS M7-A7 method
[16] = system: Streptococcus pneumoniae; test: Antimicrobial activity against drug-resistant Streptococcus pneumoniae isolate 1076 by NCCLS M7-A7 method
[17] = system: Streptococcus pneumoniae; test: Antimicrobial activity against drug-resistant Streptococcus pneumoniae isolate 37 after 14 passages with Telithromycin measured after 10 antibiotic-free subculture by multi-step resistance selection technique
[18] = system: Streptococcus pneumoniae; test: Antimicrobial activity against drug-resistant Streptococcus pneumoniae isolate 3243 after 20 passages with moxifloxacin measured after 10 antibiotic-free subculture by multi-step resistance selection technique; in short: as §1
[19] = system: Streptococcus pneumoniae; test: Antimicrobial activity against drug-resistant Streptococcus pneumoniae isolate 3009 after 21 passages with gemifloxacin measured after 10 antibiotic-free subculture by multi-step resistance selection technique; in short: as §1
[20] = system: Streptococcus pneumoniae; test: Antimicrobial activity against drug-resistant Streptococcus pneumoniae isolate 24 after 50 passages by multi-step resistance selection technique; in short: as §2
[21] = system: Streptococcus pneumoniae; test: Antimicrobial activity against drug-resistant Streptococcus pneumoniae isolate 3009 after 50 passages by multi-step resistance selection technique
In short: as §2, with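 “MIC. […]” for “MIC.”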

[22] = system: Streptococcus pneumoniae; test: Antimicrobial activity against drug-resistant Streptococcus pneumoniae isolate 2527 after 50 passages by multi-step resistance selection technique
In short: as §2, with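 “MIC. […]” for “MIC.”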

[23] = system: Streptococcus pneumoniae; test: Antimicrobial activity against drug-resistant Streptococcus pneumoniae isolate 3413 after 30 passages with Telithromycin measured after 10 antibiotic-free subculture by multi-step resistance selection technique; in short: as §1
[24] = system: Streptococcus pneumoniae; test: Antimicrobial activity against drug-resistant Streptococcus pneumoniae isolate 24 by NCCLS M7-A7 method
[25] = system: Streptococcus pneumoniae; test: Antimicrobial activity against drug-resistant Streptococcus pneumoniae isolate 3009 after 25 passages with clarithromycin measured after 10 antibiotic-free subculture by multi-step resistance selection technique
[26] = system: Streptococcus pneumoniae; test: Antimicrobial activity against drug-resistant Streptococcus pneumoniae isolate 3676 after 14 passages with Telithromycin measured after 10 antibiotic-free subculture by multi-step resistance selection technique
[27] = system: Streptococcus pneumoniae; test: Antimicrobial activity against drug-resistant Streptococcus pneumoniae isolate 3243 after 50 passages by multi-step resistance selection technique
In short: as §2, with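 “MIC. […]” for “MIC.”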

[28] = system: Streptococcus pneumoniae; test: Antimicrobial activity against drug-resistant Streptococcus pneumoniae isolate 3009 by NCCLS M7-A7 method
[29] = system: Streptococcus pneumoniae; test: Antimicrobial activity against drug-resistant Streptococcus pneumoniae isolate 3274 after 48 passages with Telithromycin measured after 10 antibiotic-free subculture by multi-step resistance selection technique; in short: as §1
[30] = system: Streptococcus pneumoniae; test: Antimicrobial activity against drug-resistant Streptococcus pneumoniae isolate 1076 after 14 passages with Telithromycin measured after 10 antibiotic-free subculture by multi-step resistance selection technique; in short: as §1
[31] = system: Streptococcus pneumoniae; test: Antimicrobial activity against drug-resistant Streptococcus pneumoniae isolate 3413 by NCCLS M7-A7 method
[32] = system: Streptococcus pneumoniae; test: Antimicrobial activity against drug-resistant Streptococcus pneumoniae isolate 1076 after 35 passages with moxifloxacin measured after 10 antibiotic-free subculture by multi-step resistance selection technique; in short: as §1
[33] = system: Streptococcus pneumoniae; test: Antimicrobial activity against drug-resistant Streptococcus pneumoniae isolate 3274 by NCCLS M7-A7 method
[34] = system: Streptococcus pneumoniae; test: Antimicrobial activity against drug-resistant Streptococcus pneumoniae isolate 3665 after 14 passages with Telithromycin measured after 10 antibiotic-free subculture by multi-step resistance selection technique
[35] = system: Streptococcus pneumoniae; test: Antimicrobial activity against drug-resistant Streptococcus pneumoniae isolate 24 after 14 passages with Telithromycin measured after 10 antibiotic-free subculture by multi-step resistance selection technique; in short: as §1
[36] = system: Streptococcus pneumoniae; test: Antimicrobial activity against drug-resistant Streptococcus pneumoniae isolate 1077 after 50 passages by multi-step resistance selection technique; in short: as §2
[37] = system: Streptococcus pneumoniae; test: Antimicrobial activity against drug-resistant Streptococcus pneumoniae isolate 1077 after 15 passages with Telithromycin measured after 10 antibiotic-free subculture by multi-step resistance selection technique; in short: as §1
[38] = system: Streptococcus pneumoniae; test: Antimicrobial activity against drug-resistant Streptococcus pneumoniae isolate 3009 after 19 passages with moxifloxacin measured after 10 antibiotic-free subculture by multi-step resistance selection technique; in short: as §1
[39] = system: Streptococcus pneumoniae; test: Antimicrobial activity against drug-resistant Streptococcus pneumoniae isolate 3665 after 50 passages by multi-step resistance selection technique; in short: as §3
[40] = system: Streptococcus pneumoniae; test: Antimicrobial activity against drug-resistant Streptococcus pneumoniae isolate 3274 after 50 passages by multi-step resistance selection technique; in short: as §2

SMILES	MIC [1]	MIC [2]	MIC [3]	MIC [4]	MIC [5]	MIC [6]	MIC [7]	MIC [8]	MIC [9]	MIC [10]	MIC [11]	MIC [12]	MIC [13]	MIC [14]	MIC [15]	MIC [16]	MIC [17]	MIC [18]	MIC [19]	MIC [20]	further results
CO/N=C(\C(=O)N[C@@H]1C(=O)N2C(C(=O)O)=C(CSc3nc(=O)c(O)nn3C)CS[C@H]12)c1csc(N)n1 [CEFTRIAXONE]	0.125 µg/mL (≈ 0.225 µM)	0.03 µg/mL (≈ 0.0541 µM)	0.016 µg/mL (≈ 0.0289 µM)	0.125 µg/mL (≈ 0.225 µM)	0.016 µg/mL (≈ 0.0289 µM)	2 µg/mL (≈ 3.61 µM)	0.016 µg/mL (≈ 0.0289 µM)	1 µg/mL (≈ 1.8 µM)	0.03 µg/mL (≈ 0.0541 µM)	0.016 µg/mL (≈ 0.0289 µM)	0.016 µg/mL (≈ 0.0289 µM)	0.06 µg/mL (≈ 0.108 µM)	2 µg/mL (≈ 3.61 µM)	0.03 µg/mL (≈ 0.0541 µM)	0.06 µg/mL (≈ 0.108 µM)	0.016 µg/mL (≈ 0.0289 µM)	2 µg/mL (≈ 3.61 µM)	0.06 µg/mL (≈ 0.108 µM)	0.03 µg/mL (≈ 0.0541 µM)	2 µg/mL (≈ 3.61 µM)	MIC [21]: 0.03 µg/mL (≈ 0.0541 µM); MIC [22]: 8 µg/mL (≈ 14.4 µM); MIC [23]: 2 µg/mL (≈ 3.61 µM); MIC [24]: 1 µg/mL (≈ 1.8 µM); MIC [25]: 0.016 µg/mL (≈ 0.0289 µM); MIC [26]: 0.06 µg/mL (≈ 0.108 µM); MIC [27]: 0.25 µg/mL (≈ 0.451 µM); MIC [28]: 0.03 µg/mL (≈ 0.0541 µM); MIC [29]: 0.125 µg/mL (≈ 0.225 µM); MIC [30]: 0.03 µg/mL (≈ 0.0541 µM); MIC [31]: 1 µg/mL (≈ 1.8 µM); MIC [32]: 0.016 µg/mL (≈ 0.0289 µM); MIC [33]: 0.125 µg/mL (≈ 0.225 µM); MIC [34]: 0.06 µg/mL (≈ 0.108 µM); MIC [35]: 2 µg/mL (≈ 3.61 µM); MIC [36]: 0.016 µg/mL (≈ 0.0289 µM); MIC [37]: 0.016 µg/mL (≈ 0.0289 µM); MIC [38]: 0.03 µg/mL (≈ 0.0541 µM); MIC [39]: 0.06 µg/mL (≈ 0.108 µM); MIC [40]: 0.25 µg/mL (≈ 0.451 µM)
CO/N=C1\CN(c2nc3c(cc2F)c(=O)c(C(=O)O)cn3C2CC2)CC1CN (stereo not drawn) [GEMIFLOXACIN]	0.016 µg/mL (≈ 0.0411 µM)	1 µg/mL (≈ 2.57 µM)	0.25 µg/mL (≈ 0.642 µM)	0.03 µg/mL (≈ 0.077 µM)	0.03 µg/mL (≈ 0.077 µM)	0.25 µg/mL (≈ 0.642 µM)	0.03 µg/mL (≈ 0.077 µM)	0.016 µg/mL (≈ 0.0411 µM)	0.25 µg/mL (≈ 0.642 µM)	0.03 µg/mL (≈ 0.077 µM)	0.016 µg/mL (≈ 0.0411 µM)	0.03 µg/mL (≈ 0.077 µM)	0.016 µg/mL (≈ 0.0411 µM)	0.03 µg/mL (≈ 0.077 µM)	0.016 µg/mL (≈ 0.0411 µM)	0.25 µg/mL (≈ 0.642 µM)	0.03 µg/mL (≈ 0.077 µM)	0.06 µg/mL (≈ 0.154 µM)	2 µg/mL (≈ 5.14 µM)	0.03 µg/mL (≈ 0.077 µM)	MIC [23]: 0.03 µg/mL (≈ 0.077 µM); MIC [24]: 0.016 µg/mL (≈ 0.0411 µM); MIC [25]: 0.03 µg/mL (≈ 0.077 µM); MIC [26]: 0.06 µg/mL (≈ 0.154 µM); MIC [27]: 0.06 µg/mL (≈ 0.154 µM); MIC [28]: 0.016 µg/mL (≈ 0.0411 µM); MIC [29]: 0.03 µg/mL (≈ 0.077 µM); MIC [30]: 0.25 µg/mL (≈ 0.642 µM); MIC [31]: 0.016 µg/mL (≈ 0.0411 µM); MIC [32]: 0.5 µg/mL (≈ 1.28 µM); MIC [33]: 0.016 µg/mL (≈ 0.0411 µM); MIC [34]: 0.03 µg/mL (≈ 0.077 µM); MIC [35]: 0.016 µg/mL (≈ 0.0411 µM); MIC [36]: 1 µg/mL (≈ 2.57 µM); MIC [37]: 0.25 µg/mL (≈ 0.642 µM); MIC [38]: 0.125 µg/mL (≈ 0.321 µM); MIC [39]: 0.06 µg/mL (≈ 0.154 µM); MIC [40]: 0.06 µg/mL (≈ 0.154 µM)
